≈ marks a conversion by molar mass, not a printed value. Calls of active or inactive are those of the source. The calls are words filed in the database; no cut-off is given here.
Legend:
[1] = tested on: Cryptococcus bacillisporus; assay: Antifungal activity against Cryptococcus gattii ATCC 32609 assessed as growth inhibition measured after 72 hrs by CLSI method; assay type: functional; conditions: ATCC 32609, 72 h
How it was run: (§1)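 Susceptibility testing by a modified CLSI (formerly NCCLS) method against C. neoformans ATCC 90113, C. neoformans H99 (from Duke University) or C. gattii ATCC 32609. The top test concentration was 20 μg/mL. MIC is the lowest concentration allowing no detectable growth. IC50 is the concentration giving 50% growth inhibition.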

Cryptococcus neoformans [2] = assay: Antifungal activity against Cryptococcus neoformans H99 assessed as growth inhibition measured after 72 hrs by CLSI method; assay type: functional; conditions: var grubii H99 ; how it was run: as §1
[3] = Antifungal activity against Cryptococcus neoformans ATCC 90113 assessed as growth inhibition measured after 72 hrs by CLSI method; assay type: functional; how it was run: as §1
[4] = Antifungal activity against Cryptococcus neoformans ATCC 90113 assessed as growth inhibition at 20 ug/ml measured after 72 hrs by CLSI method; assay type: functional
How it was run: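 Primary screen against C. neoformans ATCC 90113 by a modified CLSI method at 20 μg/mL. Growth inhibition above 50% at this concentration was scored as active and taken to further testing.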

[5] = Selectivity index, ratio of IC50 for pig LLC-PK1 cells to MIC for Cryptococcus neoformans ATCC 90113; assay type: toxicity, cell-based; conditions: read-out: Selectivity Index
How it was run: (§2)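 Selectivity index is the mammalian-cell IC50 (neutral red assay, Vero or LLC-PK1) divided by the MIC against C. neoformans ATCC 90113 (modified CLSI method).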

[6] = Cytotoxicity against African green monkey Vero cells assessed as reduction in viable cells measured after 48 hrs by neutral red dye-based method; assay type: toxicity, cell-based; conditions: African green monkey (Chlorocebus sabaeus)
How it was run: (§3)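 Vero (African green monkey kidney […]) and LLC-PK1 (pig kidney epithelial) cells were scored for viability by neutral red uptake. The top test concentration was 50 μg/mL. IC50 is the concentration causing 50% growth inhibition of the mammalian cells.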

[7] = Cytotoxicity against pig LLC-PK1 cells assessed as reduction in viable cells measured after 48 hrs by neutral red dye-based method; assay type: toxicity, cell-based; conditions: pig (Sus scrofa); how it was run: as §3
[8] = Selectivity index, ratio of IC50 for African green monkey Vero cells to MIC for Cryptococcus neoformans ATCC 90113; assay type: toxicity, cell-based; conditions: read-out: Selectivity Index; how it was run: as §2
[9] = tested on: Cryptococcus bacillisporus; assay: Antifungal activity against Cryptococcus gattii ATCC 32609 assessed as growth inhibition at 20 ug/ml measured after 72 hrs by CLSI method; assay type: functional; conditions: ATCC 32609, 72 h, read-out: GI
Cryptococcus neoformans [10] = assay: Antifungal activity against Cryptococcus neoformans ATCC 90113 assessed as growth inhibition at 20 ug/ml measured after 72 hrs by CLSI method; conditions: read-out: GI
Staphylococcus aureus = assay: Antibacterial activity against Staphylococcus aureus ATCC 29213 by CLSI method; assay type: functional

| SMILES | MIC [1] | MIC (Cryptococcus neoformans [2]) | MIC [3] | growth inhibition (GI) [4] | selectivity ratio [5] | IC50 at 48 h [6] | IC50 at 48 h [7] | selectivity ratio [8] | inhibition of growth at 20 µg/mL [9] | inhibition of growth at 20 µg/mL (Cryptococcus neoformans [10]) | Activity (Staphylococcus aureus) |
| --- | --- | --- | --- | --- | --- | --- | --- | --- | --- | --- | --- |
| C[C@@H]1[C@H](O)[C@@H](C)/C=C/C=C/C=C/C=C/C=C/C=C/C=C/[C@H](O[C@@H]2O[C@H](C)[C@@H](O)[C@H](N)[C@@H]2O)C[C@@H]2O[C@](O)(C[C@@H](O)C[C@@H](O)[C@H](O)CC[C@@H](O)C[C@@H](O)CC(=O)O[C@H]1C)C[C@H](O)[C@H]2C(=O)O [AMPHOTERICIN B] | 0.3 µg/mL (≈ 0.325 µM) | 0.3 µg/mL (≈ 0.325 µM) | 0.4 µg/mL (≈ 0.433 µM) |  |  |  |  |  |  |  |  |
| CCOC(=O)COc1cc(O)cc(O)c1C(=O)C(C)C |  |  |  | < 50% |  |  |  |  |  |  |  |
| CC(C)=CCc1c(O)cc(O)c(C(=O)C(C)(C)C)c1O |  |  |  | < 50% |  |  |  |  |  |  |  |
| CCOC(=O)COc1cc(O)c(C(=O)C(C)C)c(OCC(=O)OCC)c1 |  |  |  | < 50% |  |  |  |  |  |  |  |
| CC(C)C(=O)c1c(O)cc(O)c(C(=O)c2ccccc2)c1O | 8.3 µg/mL (≈ 27.6 µM) | 10 µg/mL (≈ 33.3 µM) | 10 µg/mL (≈ 33.3 µM) | > 50% | 4.3 | 23 µg/mL (≈ 76.6 µM) | 42.5 µg/mL (≈ 142 µM) | 2.3 |  |  |  |
| CC(C)=CCc1c(O)cc(O)c(C(=O)C(C)C)c1O | 5 µg/mL (≈ 18.9 µM) | 8.3 µg/mL (≈ 31.4 µM) | 5 µg/mL (≈ 18.9 µM) | > 50% | 6.2 | 18 µg/mL (≈ 68.1 µM) | 31 µg/mL (≈ 117 µM) | 3.6 |  |  |  |
| C=CCc1c(O)cc(O)c(C(=O)C(C)C)c1O |  |  |  | < 50% |  |  |  |  | < 50% | < 50% |  |
| CC(C)C(=O)c1c(O)cc(O)cc1O |  |  |  | < 50% |  |  |  |  |  |  |  |
| CC(C)C(=O)c1c(O)cc(O)cc1OCc1c(F)cccc1Cl | 5 µg/mL (≈ 14.8 µM) | 8.3 µg/mL (≈ 24.5 µM) | 5 µg/mL (≈ 14.8 µM) | > 50% | > 10 | > 50 µg/mL | > 50 µg/mL | > 10 |  |  | Active |
| COc1ccc(C(=O)c2c(O)cc(O)c(C(=O)C(C)C)c2O)cc1 | 8.3 µg/mL (≈ 25.1 µM) | 10 µg/mL (≈ 30.3 µM) | 13.3 µg/mL (≈ 40.3 µM) | > 50% | 1.9 | 10.5 µg/mL (≈ 31.8 µM) | 24.8 µg/mL (≈ 75.1 µM) | 0.8 |  |  |  |
| CC(C)C(=O)c1c(O)cc(O)c(CC#N)c1O |  |  |  | < 50% |  |  |  |  | < 50% | < 50% |  |
| CC(C)C(=O)c1c(O)cc(OCC(=O)NC(C)(C)C)cc1O |  |  |  | < 50% |  |  |  |  |  |  |  |
| CCOC(=O)COc1cc(O)c(C(=O)C(C)C)c(O)c1 |  |  |  | < 50% |  |  |  |  |  |  |  |
| CC(C)(C)C(=O)c1c(O)cc(O)cc1O |  |  |  | < 50% |  |  |  |  |  |  |  |
| CC(C)C(=O)c1c(O)cc(O)c(Cc2c(F)cccc2Cl)c1O | 4.2 µg/mL (≈ 12.4 µM) | 6.7 µg/mL (≈ 19.8 µM) | 1.7 µg/mL (≈ 5.02 µM) | > 50% | 15.5 | 28 µg/mL (≈ 82.7 µM) | 26.3 µg/mL (≈ 77.6 µM) | 16.5 |  |  |  |
| CC(C)C(=O)c1c(O)cc(O)c(Cc2c(Cl)cccc2Cl)c1O | 2.1 µg/mL (≈ 5.91 µM) | 4.2 µg/mL (≈ 11.8 µM) | 1 µg/mL (≈ 2.82 µM) | > 50% | 29.5 | 27.5 µg/mL (≈ 77.4 µM) | 29.5 µg/mL (≈ 83 µM) | 27.5 |  |  |  |
| COc1cccc2c1C(=O)c1c(O)c3c(c(O)c1C2=O)C[C@@](O)(C(=O)CO)C[C@@H]3O[C@H]1C[C@H](N)[C@H](O)[C@H](C)O1 [DOXORUBICIN] |  |  |  |  |  | > 10 µg/mL | 1.3 µg/mL (≈ 2.39 µM) |  |  |  |  |
| CCCC(=O)c1c(O)cc(O)c(C(=O)CCC)c1O | 1.5 µg/mL (≈ 5.63 µM) | 2.5 µg/mL (≈ 9.39 µM) | 2.1 µg/mL (≈ 7.89 µM) | > 50% | 11.7 | 14.5 µg/mL (≈ 54.5 µM) | 24.5 µg/mL (≈ 92 µM) | 6.9 |  |  |  |

Source: ChEMBL document CHEMBL3867450, “Synthesis of Natural Acylphloroglucinol-Based Antifungal Compounds against Cryptococcus Species” (J Nat Prod, 2016)
